Assays:
Cavia porcellus [1] = organism: Cavia porcellus; assay: Agonist activity expressed as percent inhibition of contraction of electrically stimulated guinea pig ileal longitudinal muscle at a concentration of 1 uM; assay type: functional, Muscle tissue
Method in brief: (§1)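 Electrically stimulated GPI longitudinal muscle or MVD preparations. Ligands that were not full agonists were tested at 1 µM. Inhibition of contraction was expressed as a percentage of the maximal response. Three or more replicate determinations were run per compound.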

Mus musculus [2] = organism: Mus musculus; assay: Agonist activity expressed as percent inhibition of contraction of electrically stimulated mouse vas deferens at a concentration of 1 uM; assay type: functional; method in brief: as §1
[3] = molecular target: Kappa-type opioid receptor (Mus musculus, UniProt P33534); assay: Inhibition of [3H]U-69593 binding to Opioid receptor kappa 1 from mouse brain membranes.
Chain of Kappa-type opioid receptor (P33534 whole entry): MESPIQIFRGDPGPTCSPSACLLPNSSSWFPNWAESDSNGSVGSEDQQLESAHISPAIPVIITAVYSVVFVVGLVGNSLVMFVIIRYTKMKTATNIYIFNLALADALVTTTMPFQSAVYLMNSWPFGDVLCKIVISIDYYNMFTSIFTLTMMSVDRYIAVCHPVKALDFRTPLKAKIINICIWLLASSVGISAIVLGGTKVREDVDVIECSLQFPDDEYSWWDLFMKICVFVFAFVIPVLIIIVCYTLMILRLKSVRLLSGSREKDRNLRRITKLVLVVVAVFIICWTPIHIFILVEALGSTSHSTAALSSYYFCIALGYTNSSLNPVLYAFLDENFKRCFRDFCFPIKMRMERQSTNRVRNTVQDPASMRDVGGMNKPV
Method in brief: (§2)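 Competition binding of test ligands against tritiated radioligands on mouse brain membranes; the μ site used [3H]DAMGO. IC50 was converted to Ki by the Cheng-Prusoff equation using radioligand concentration and KD. Values are arithmetic means of at least 3 determinations, ±SEM.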

Mu-type opioid receptor = Mu-type opioid receptor (Mus musculus, UniProt P42866); assay: Inhibition of [3H]DAMGO binding to Opioid receptor mu 1 from mouse brain membranes.; method in brief: as §2
Chain of Mu-type opioid receptor (P42866 whole entry): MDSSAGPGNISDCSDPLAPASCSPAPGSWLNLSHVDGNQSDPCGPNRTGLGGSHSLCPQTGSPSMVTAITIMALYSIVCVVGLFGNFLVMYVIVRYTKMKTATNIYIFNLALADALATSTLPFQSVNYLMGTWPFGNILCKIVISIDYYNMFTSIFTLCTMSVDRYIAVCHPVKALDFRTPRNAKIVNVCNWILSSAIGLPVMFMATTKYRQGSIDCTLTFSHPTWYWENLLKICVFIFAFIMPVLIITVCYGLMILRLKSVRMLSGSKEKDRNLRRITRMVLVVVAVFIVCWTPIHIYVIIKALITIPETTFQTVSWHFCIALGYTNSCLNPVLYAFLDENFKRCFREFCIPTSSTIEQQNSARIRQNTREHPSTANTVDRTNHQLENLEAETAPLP

[4] = molecular target: Delta-type opioid receptor (Mus musculus, UniProt P32300); assay: Inhibition of [3H]-NTI binding to Opioid receptor delta 1 from mouse brain membranes.; method in brief: as §2
Chain of Delta-type opioid receptor (P32300 whole entry): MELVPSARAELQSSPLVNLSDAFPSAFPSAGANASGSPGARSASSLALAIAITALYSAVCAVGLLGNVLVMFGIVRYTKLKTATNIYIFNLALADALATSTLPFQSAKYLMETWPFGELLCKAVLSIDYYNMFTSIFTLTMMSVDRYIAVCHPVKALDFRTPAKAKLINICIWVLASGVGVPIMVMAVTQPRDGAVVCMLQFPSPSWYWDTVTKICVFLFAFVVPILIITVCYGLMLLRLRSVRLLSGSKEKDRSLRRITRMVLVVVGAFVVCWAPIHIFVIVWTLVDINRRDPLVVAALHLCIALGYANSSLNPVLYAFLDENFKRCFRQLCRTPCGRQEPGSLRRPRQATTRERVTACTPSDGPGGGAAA

Cavia porcellus [5] = organism: Cavia porcellus; assay: Agonist activity expressed as inhibitory concentration against contraction of electrically stimulated guinea pig ileum; assay type: functional
Method in brief: (§3)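 Electrically stimulated smooth muscle: longitudinal muscle of guinea pig ileum (GPI) and mouse vas deferens (MVD). Inhibition of contraction was measured for ligands acting as full agonists, and potency was given as IC50 (nM). Three or more replicate determinations were run per compound.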

Mus musculus [6] = organism: Mus musculus; assay: Agonist activity expressed as inhibitory concentration against contraction of electrically stimulated mouse vas deferens; assay type: functional; method in brief: as §3

O=C1[C@@H]2Oc3c(O)ccc4c3C23CCN(CC2CC2)C(C4)[C@]3(O)C[C@]12CCc1ccccc1C2 (stereo not given in full)
Max response (Cavia porcellus [1]): 2%
Max response (Mus musculus [2]): 4%
Ki [3]: > 1000 nM
Ki (Mu-type opioid receptor): 0.38 nM
Ki [4]: 0.0019 nM

CN1CCC23c4c5ccc(O)c4O[C@H]2C(=O)[C@@]2(CCc4ccccc4C2)C[C@H]3C1C5 (stereo not given in full)
Max response (Mus musculus [2]): 42%
IC50 (Cavia porcellus [5]): 130 nM
Ki [3]: 88 nM
Ki (Mu-type opioid receptor): 2.8 nM
Ki [4]: 8.3 nM

CN1CCC23c4c5ccc(O)c4O[C@H]2C(=O)[C@@]2(CCc4ccccc4C2)C[C@@]3(O)C1C5 (stereo not given in full)
IC50 (Mus musculus [6]): 24 nM
IC50 (Cavia porcellus [5]): 183 nM
Ki [3]: > 1000 nM
Ki (Mu-type opioid receptor): 18 nM
Ki [4]: 4.6 nM

O=C1[C@@H]2Oc3c(O)ccc4c3C23CCN(CC2CC2)C(C4)[C@]3(O)C[C@@]12CCc1ccccc1C2 (stereo not given in full)
Max response (Cavia porcellus [1]): 16%
Max response (Mus musculus [2]): 3%
Ki [3]: 147 nM
Ki (Mu-type opioid receptor): 0.72 nM
Ki [4]: 0.0041 nM

CN1CCC23c4c5ccc(O)c4O[C@H]2C(=O)[C@]2(CCc4ccccc4C2)C[C@H]3C1C5 (stereo not given in full)
Max response (Mus musculus [2]): 17%
IC50 (Cavia porcellus [5]): 107 nM
Ki [3]: > 1000 nM
Ki (Mu-type opioid receptor): 119 nM
Ki [4]: 182 nM

CN1CCC23c4c5ccc(O)c4O[C@H]2C(=O)[C@]2(CCc4ccccc4C2)C[C@@]3(O)C1C5 (stereo not given in full)
IC50 (Mus musculus [6]): 28 nM
IC50 (Cavia porcellus [5]): 629 nM
Ki [3]: > 3000 nM
Ki (Mu-type opioid receptor): 28 nM
Ki [4]: 9.3 nM

O=C1[C@@H]2Oc3c(O)ccc4c3[C@@]23CCN(CC2CC2)[C@H](C4)[C@]3(O)CC12Cc1ccccc1C2
Max response (Cavia porcellus [1]): 16%
Max response (Mus musculus [2]): 8%
Ki [3]: > 3000 nM
Ki (Mu-type opioid receptor): 1.5 nM
Ki [4]: 0.25 nM

CN1CC[C@]23c4c5ccc(O)c4O[C@H]2C(=O)C2(Cc4ccccc4C2)C[C@@]3(O)[C@H]1C5 [SPIROINDANYLOXYMORPHONE]
Max response (Cavia porcellus [1]): 55%
IC50 (Mus musculus [6]): 22 nM
Ki [3]: > 3000 nM
Ki (Mu-type opioid receptor): 14 nM
Ki [4]: 2.8 nM
